# From ChEMBL document CHEMBL4689842, “EUbOPEN Chemogenomics Library wave 1” (2021)
# System: HEK-293T
# Assay: Multiplex assay against HEK293T;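 on Population Tubulin-Different-Phenotype (%): share of the cells with healthy nuclei that show this phenotype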
# Assay type: toxicity, cell-based
# Conditions: human
# In short: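 Per cents of healthy-nucleus cells form the tubulin, mitochondrial-mass and membrane-permeability phenotype values. Live cells were stained at seeding with Hoechst33342, BioTracker Green Microtubule Cytoskeleton Dye, MitoTracker Red and Annexin V Alexa Fluor 680. After compound addition they were imaged on a CQ1 microscope at 37°C and 5% CO2, and CellPathfinder machine-learning gating split them into Hoechst high-intensity objects or normal cells, normal cells into healthy, pyknosed or fragmented nuclei, and pyknosed cells into mitotic or apoptotic.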
# [1] = 12 h, 1 µM, compound concentration 1 uM, replicate 1
# [2] = 12 h, 1 µM, compound concentration 1 uM, replicate 2
# [3] = 12 h, 10 µM, compound concentration 10 uM, replicate 1
# [4] = 12 h, 10 µM, compound concentration 10 uM, replicate 2
# [5] = 24 h, 1 µM, compound concentration 1 uM, replicate 1
# [6] = 24 h, 1 µM, compound concentration 1 uM, replicate 2
# [7] = 24 h, 10 µM, compound concentration 10 uM, replicate 1
# [8] = 24 h, 10 µM, compound concentration 10 uM, replicate 2
# [9] = 48 h, 1 µM, compound concentration 1 uM, replicate 1
# [10] = 48 h, 1 µM, compound concentration 1 uM, replicate 2
# [11] = 48 h, 10 µM, compound concentration 10 uM, replicate 1
# [12] = 48 h, 10 µM, compound concentration 10 uM, replicate 2
smiles,measurement,setting,value
COc1cccc([C@@H](C)NCCCc2ccccc2Cl)c1.Cl [TECALCET HYDROCHLORIDE],Population Apoptotic (%),[1],45%
same,Population Fragmented Nuclei (%),[1],9%
same,Population Healthy Nuclei (%),[1],46%
same,Population Hoechst High Intensity Objects (%),[1],11%
same,Population Membrane Permeable-Phenotype (%),[1],2%
same,Population Mitochondria Different-Phenotype (%),[1],83%
same,Population Mitotic Cells (%),[1],54%
same,Population Normal (%),[1],88%
same,Population Pyknosed Nuclei (%),[1],44%
same,Population Tubulin-Different-Phenotype (%),[1],57%
same,Total Cell Count,[1],333
same,Population Apoptotic (%),[2],16%
same,Population Fragmented Nuclei (%),[2],3%
same,Population Healthy Nuclei (%),[2],29%
same,Population Hoechst High Intensity Objects (%),[2],3%
same,Population Membrane Permeable-Phenotype (%),[2],11%
same,Population Mitochondria Different-Phenotype (%),[2],45%
same,Population Mitotic Cells (%),[2],83%
same,Population Normal (%),[2],96%
same,Population Pyknosed Nuclei (%),[2],67%
same,Population Tubulin-Different-Phenotype (%),[2],41%
same,Total Cell Count,[2],188
same,Population Apoptotic (%),[3],80%
same,Population Fragmented Nuclei (%),[3],9%
same,Population Healthy Nuclei (%),[3],29%
same,Population Hoechst High Intensity Objects (%),[3],12%
same,Population Membrane Permeable-Phenotype (%),[3],2%
same,Population Mitochondria Different-Phenotype (%),[3],100%
same,Population Mitotic Cells (%),[3],19%
same,Population Normal (%),[3],87%
same,Population Pyknosed Nuclei (%),[3],60%
same,Population Tubulin-Different-Phenotype (%),[3],93%
same,Total Cell Count,[3],290
same,Population Apoptotic (%),[4],59%
same,Population Fragmented Nuclei (%),[4],3%
same,Population Healthy Nuclei (%),[4],22%
same,Population Hoechst High Intensity Objects (%),[4],4%
same,Population Membrane Permeable-Phenotype (%),[4],4%
same,Population Mitochondria Different-Phenotype (%),[4],95%
same,Population Mitotic Cells (%),[4],40%
same,Population Normal (%),[4],95%
same,Population Pyknosed Nuclei (%),[4],74%
same,Population Tubulin-Different-Phenotype (%),[4],95%
same,Total Cell Count,[4],222
same,Population Apoptotic (%),[5],36%
same,Population Fragmented Nuclei (%),[5],8%
same,Population Healthy Nuclei (%),[5],64%
same,Population Hoechst High Intensity Objects (%),[5],9%
same,Population Membrane Permeable-Phenotype (%),[5],2%
same,Population Mitochondria Different-Phenotype (%),[5],73%
same,Population Mitotic Cells (%),[5],63%
same,Population Normal (%),[5],90%
same,Population Pyknosed Nuclei (%),[5],26%
same,Population Tubulin-Different-Phenotype (%),[5],52%
same,Total Cell Count,[5],417
same,Population Apoptotic (%),[6],27%
same,Population Fragmented Nuclei (%),[6],3%
same,Population Healthy Nuclei (%),[6],50%
same,Population Hoechst High Intensity Objects (%),[6],2%
same,Population Membrane Permeable-Phenotype (%),[6],10%
same,Population Mitochondria Different-Phenotype (%),[6],25%
same,Population Mitotic Cells (%),[6],72%
same,Population Normal (%),[6],97%
same,Population Pyknosed Nuclei (%),[6],46%
same,Population Tubulin-Different-Phenotype (%),[6],44%
same,Total Cell Count,[6],217
same,Population Apoptotic (%),[7],74%
same,Population Fragmented Nuclei (%),[7],11%
same,Population Healthy Nuclei (%),[7],36%
same,Population Hoechst High Intensity Objects (%),[7],9%
same,Population Membrane Permeable-Phenotype (%),[7],0%
same,Population Mitotic Cells (%),[7],25%
same,Population Normal (%),[7],90%
same,Population Pyknosed Nuclei (%),[7],51%
same,Total Cell Count,[7],307
same,Population Apoptotic (%),[8],63%
same,Population Fragmented Nuclei (%),[8],4%
same,Population Healthy Nuclei (%),[8],41%
same,Population Hoechst High Intensity Objects (%),[8],5%
same,Population Membrane Permeable-Phenotype (%),[8],1%
same,Population Mitochondria Different-Phenotype (%),[8],100%
same,Population Mitotic Cells (%),[8],36%
same,Population Normal (%),[8],94%
same,Population Pyknosed Nuclei (%),[8],53%
same,Population Tubulin-Different-Phenotype (%),[8],97%
same,Total Cell Count,[8],233
same,Population Apoptotic (%),[9],20%
same,Population Fragmented Nuclei (%),[9],6%
same,Population Healthy Nuclei (%),[9],81%
same,Population Hoechst High Intensity Objects (%),[9],5%
same,Population Membrane Permeable-Phenotype (%),[9],2%
same,Population Mitochondria Different-Phenotype (%),[9],22%
same,Population Mitotic Cells (%),[9],79%
same,Population Normal (%),[9],94%
same,Population Pyknosed Nuclei (%),[9],11%
same,Population Tubulin-Different-Phenotype (%),[9],23%
same,Total Cell Count,[9],698
same,Population Apoptotic (%),[10],23%
same,Population Fragmented Nuclei (%),[10],7%
same,Population Healthy Nuclei (%),[10],76%
same,Population Hoechst High Intensity Objects (%),[10],3%
same,Population Membrane Permeable-Phenotype (%),[10],8%
same,Population Mitochondria Different-Phenotype (%),[10],15%
same,Population Mitotic Cells (%),[10],76%
same,Population Normal (%),[10],96%
same,Population Pyknosed Nuclei (%),[10],16%
same,Population Tubulin-Different-Phenotype (%),[10],49%
same,Total Cell Count,[10],383
same,Population Apoptotic (%),[11],73%
same,Population Fragmented Nuclei (%),[11],15%
same,Population Healthy Nuclei (%),[11],55%
same,Population Hoechst High Intensity Objects (%),[11],10%
same,Population Membrane Permeable-Phenotype (%),[11],1%
same,Population Mitochondria Different-Phenotype (%),[11],94%
same,Population Mitotic Cells (%),[11],26%
same,Population Normal (%),[11],89%
same,Population Pyknosed Nuclei (%),[11],29%
same,Population Tubulin-Different-Phenotype (%),[11],89%
same,Total Cell Count,[11],355
same,Population Apoptotic (%),[12],58%
same,Population Fragmented Nuclei (%),[12],4%
same,Population Healthy Nuclei (%),[12],62%
same,Population Hoechst High Intensity Objects (%),[12],2%
same,Population Membrane Permeable-Phenotype (%),[12],0%
same,Population Mitochondria Different-Phenotype (%),[12],93%
same,Population Mitotic Cells (%),[12],41%
same,Population Normal (%),[12],97%
same,Population Pyknosed Nuclei (%),[12],33%
same,Population Tubulin-Different-Phenotype (%),[12],96%
same,Total Cell Count,[12],265
Cc1c(-c2ccc(O)cc2)n(Cc2ccc(OCCN3CCCCCC3)cc2)c2ccc(O)cc12 [BAZEDOXIFENE],Population Apoptotic (%),[1],40%
same,Population Fragmented Nuclei (%),[1],15%
same,Population Healthy Nuclei (%),[1],32%
same,Population Hoechst High Intensity Objects (%),[1],16%
same,Population Membrane Permeable-Phenotype (%),[1],0%
same,Population Mitochondria Different-Phenotype (%),[1],93%
same,Population Mitotic Cells (%),[1],59%
same,Population Normal (%),[1],83%
same,Population Pyknosed Nuclei (%),[1],52%
same,Population Tubulin-Different-Phenotype (%),[1],77%
same,Population Apoptotic (%),[2],12%
same,Population Fragmented Nuclei (%),[2],10%
same,Population Healthy Nuclei (%),[2],43%
same,Population Hoechst High Intensity Objects (%),[2],6%
same,Population Membrane Permeable-Phenotype (%),[2],11%
same,Population Mitochondria Different-Phenotype (%),[2],36%
same,Population Mitotic Cells (%),[2],87%
same,Population Normal (%),[2],93%
same,Population Pyknosed Nuclei (%),[2],46%
same,Population Tubulin-Different-Phenotype (%),[2],38%
same,Total Cell Count,[2],168
same,Population Fragmented Nuclei (%),[3],14%
same,Population Healthy Nuclei (%),[3],8%
same,Population Hoechst High Intensity Objects (%),[3],21%
same,Population Membrane Permeable-Phenotype (%),[3],0%
same,Population Mitochondria Different-Phenotype (%),[3],90%
same,Population Normal (%),[3],78%
same,Population Pyknosed Nuclei (%),[3],77%
same,Population Tubulin-Different-Phenotype (%),[3],72%
same,Total Cell Count,[3],161
same,Population Apoptotic (%),[4],88%
same,Population Fragmented Nuclei (%),[4],9%
same,Population Healthy Nuclei (%),[4],7%
same,Population Hoechst High Intensity Objects (%),[4],10%
same,Population Membrane Permeable-Phenotype (%),[4],10%
same,Population Mitochondria Different-Phenotype (%),[4],100%
same,Population Mitotic Cells (%),[4],11%
same,Population Normal (%),[4],89%
same,Population Pyknosed Nuclei (%),[4],83%
same,Population Tubulin-Different-Phenotype (%),[4],100%
same,Total Cell Count,[4],159
same,Population Apoptotic (%),[5],44%
same,Population Fragmented Nuclei (%),[5],13%
same,Population Healthy Nuclei (%),[5],45%
same,Population Hoechst High Intensity Objects (%),[5],13%
same,Population Membrane Permeable-Phenotype (%),[5],5%
same,Population Mitochondria Different-Phenotype (%),[5],84%
same,Population Mitotic Cells (%),[5],55%
same,Population Normal (%),[5],86%
same,Population Pyknosed Nuclei (%),[5],40%
same,Population Tubulin-Different-Phenotype (%),[5],54%
same,Total Cell Count,[5],180
same,Population Apoptotic (%),[6],18%
same,Population Fragmented Nuclei (%),[6],8%
same,Population Healthy Nuclei (%),[6],50%
same,Population Hoechst High Intensity Objects (%),[6],8%
same,Population Membrane Permeable-Phenotype (%),[6],9%
same,Population Mitochondria Different-Phenotype (%),[6],40%
same,Population Mitotic Cells (%),[6],81%
same,Population Normal (%),[6],91%
same,Population Tubulin-Different-Phenotype (%),[6],53%
same,Total Cell Count,[6],207
same,Population Apoptotic (%),[7],96%
same,Population Fragmented Nuclei (%),[7],13%
same,Population Healthy Nuclei (%),[7],9%
same,Population Hoechst High Intensity Objects (%),[7],21%
same,Population Membrane Permeable-Phenotype (%),[7],0%
same,Population Mitochondria Different-Phenotype (%),[7],100%
same,Population Mitotic Cells (%),[7],3%
same,Population Normal (%),[7],78%
same,Population Pyknosed Nuclei (%),[7],76%
same,Population Tubulin-Different-Phenotype (%),[7],92%
same,Total Cell Count,[7],175
same,Population Apoptotic (%),[8],90%
same,Population Fragmented Nuclei (%),[8],9%
same,Population Healthy Nuclei (%),[8],5%
same,Population Hoechst High Intensity Objects (%),[8],8%
same,Population Membrane Permeable-Phenotype (%),[8],33%
same,Population Mitochondria Different-Phenotype (%),[8],88%
same,Population Mitotic Cells (%),[8],10%
same,Population Normal (%),[8],91%
same,Population Pyknosed Nuclei (%),[8],84%
same,Population Tubulin-Different-Phenotype (%),[8],88%
same,Total Cell Count,[8],168
same,Population Apoptotic (%),[9],39%
same,Population Fragmented Nuclei (%),[9],14%
same,Population Healthy Nuclei (%),[9],69%
same,Population Hoechst High Intensity Objects (%),[9],9%
same,Population Membrane Permeable-Phenotype (%),[9],3%
same,Population Mitochondria Different-Phenotype (%),[9],41%
same,Population Mitotic Cells (%),[9],60%
same,Population Normal (%),[9],90%
same,Population Pyknosed Nuclei (%),[9],16%
same,Population Tubulin-Different-Phenotype (%),[9],40%
same,Total Cell Count,[9],275
same,Population Apoptotic (%),[10],12%
same,Population Fragmented Nuclei (%),[10],3%
same,Population Healthy Nuclei (%),[10],75%
same,Population Hoechst High Intensity Objects (%),[10],2%
same,Population Membrane Permeable-Phenotype (%),[10],4%
same,Population Mitochondria Different-Phenotype (%),[10],19%
same,Population Mitotic Cells (%),[10],87%
same,Population Normal (%),[10],97%
same,Population Pyknosed Nuclei (%),[10],21%
same,Population Tubulin-Different-Phenotype (%),[10],32%
same,Total Cell Count,[10],314
same,Population Apoptotic (%),[11],91%
same,Population Fragmented Nuclei (%),[11],22%
same,Population Healthy Nuclei (%),[11],1%
same,Population Hoechst High Intensity Objects (%),[11],23%
same,Population Membrane Permeable-Phenotype (%),[11],0%
same,Population Mitochondria Different-Phenotype (%),[11],100%
same,Population Mitotic Cells (%),[11],8%
same,Population Normal (%),[11],76%
same,Population Pyknosed Nuclei (%),[11],75%
same,Population Tubulin-Different-Phenotype (%),[11],50%
same,Total Cell Count,[11],178
same,Population Apoptotic (%),[12],95%
same,Population Fragmented Nuclei (%),[12],20%
same,Population Healthy Nuclei (%),[12],6%
same,Population Hoechst High Intensity Objects (%),[12],9%
same,Population Membrane Permeable-Phenotype (%),[12],20%
same,Population Mitochondria Different-Phenotype (%),[12],90%
same,Population Mitotic Cells (%),[12],4%
same,Population Normal (%),[12],90%
same,Population Pyknosed Nuclei (%),[12],72%
same,Population Tubulin-Different-Phenotype (%),[12],90%
same,Total Cell Count,[12],163
